High-throughput results from PubChem BioAssay.
An excerpt weighted towards active compounds, which were near 2.8% of everything screened.
CAL PDZ FP-1: blocks peptide binding to human CAL PDZ domain | Q9HD26 | purified CAL PDZ, TMR-peptide fluorescence polarization, 1 h | inhibition, % at 20 µM | hit rate 0.02% among 330,000 | AID 504414;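 active means highest replicate inhibition of at least 40%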;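 further: plate controls were DMSO neutral control wells for no effect and unlabeled competitor peptide control wells for full effect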
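System: tagged CAL PDZ domain. Schedule: 1 h room-temperature incubation prior to read. Signal: fluorescence polarization (mP). Measure: percent inhibition from loss of millipolarization.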
CAL PDZ FP-2: CAL PDZ (human) peptide binding inhibition | Q9HD26 | AID 602252 | hit rate 0.92% among 300,000 | inhibition, % at 24.9 µM | purified CAL PDZ, TMR-peptide fluorescence polarization, 1 h;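 active means mean inhibition of at least 30% with at least half of replicates also reaching 30%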;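 further: 0% = DMSO neutral control and 100% = excess unlabeled competitor peptide PRC23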
SR-BI DiI-HDL act: activators of SR-BI mediated HDL lipid uptake; CHO ldlA[mSR-BI] cells, DiI-HDL uptake fluorescence, 3 h; 100 = double the neutral-control signal; activation, % at 12.5 µM; hit rate 0.096% among 320,000;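 active means mean replicate activation of at least 60% and every replicate at or above 60%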;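 further: 0% = median plate neutral-control signal and 100% = twice that signal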
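System: CHO ldlA[mSR-BI] cells / Medium: HEPES-buffered (25 mM, pH 7.4) F12 plus 0.5% BSA / Probe or stimulus: labelled HDL, 10 µg/mL / Doses: single compound concentration, delivered by pin transfer / Schedule: 3 h, 37 °C / Measured by: DiI fluorescence, bottom read / Measure: cell-associated DiI fluorescence as measure of HDL uptake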
SR-BI DiI inh: mouse SR-BI HDL lipid transfer inhibition; ldlA[mSR-BI] CHO cells, DiI-HDL uptake fluorescence, 3 h; inhibition, % at 12.5 µM; hit rate 0.96% among 320,000; AID 488896;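 active means mean replicate inhibition of at least 70% and a set share of replicates each scoring 70 or more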;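 further: 0% = median of neutral control wells and 100% = median of positive control wells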
Target sequence (Q61009 whole entry, looked up): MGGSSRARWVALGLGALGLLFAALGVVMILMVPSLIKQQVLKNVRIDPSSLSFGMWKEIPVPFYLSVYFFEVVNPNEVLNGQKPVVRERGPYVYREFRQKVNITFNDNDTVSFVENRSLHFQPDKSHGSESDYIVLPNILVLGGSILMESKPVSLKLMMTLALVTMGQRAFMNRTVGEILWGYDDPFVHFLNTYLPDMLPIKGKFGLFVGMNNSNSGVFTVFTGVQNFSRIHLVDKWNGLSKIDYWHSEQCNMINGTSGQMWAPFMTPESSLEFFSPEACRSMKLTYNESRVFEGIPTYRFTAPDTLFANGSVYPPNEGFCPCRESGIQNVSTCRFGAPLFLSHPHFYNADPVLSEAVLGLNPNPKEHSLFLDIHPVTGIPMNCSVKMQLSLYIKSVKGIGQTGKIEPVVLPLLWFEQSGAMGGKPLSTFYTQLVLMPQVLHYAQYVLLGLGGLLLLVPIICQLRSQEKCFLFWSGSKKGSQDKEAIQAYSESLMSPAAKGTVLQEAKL
dFosB act-1: enhances mouse delta FosB homodimer DNA binding. P13346. purified delta FosB, TAMRA-CDK5 oligo fluorescence polarization; percent of positive-control signal above neutral wells. activation, % at 25 µM. hit rate 0.99% among 340,000. AID 493131;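 active means mean activation above about 17%, with every replicate also reaching it, limit read from the data, passing the limit was not always enough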
dFosB act-2: enhances mouse delta FosB homodimer binding to DNA; shares compounds with dFosB act-1; purified delta FosB, TAMRA-CDK5 oligo fluorescence polarization; normalised: neutral wells 0, positive control 100; activation, % at 24.9 µM; 2,400 tested, under 10 active; AID 588690;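 active means highest replicate activation at or above 34% and every replicate reaching that threshold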;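 further: higher polarization means more probe DNA bound by delta FosB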
An asterisk follows results filed as active.

`CCc1c(C)c(C#N)c2nc3ccccc3n2c1NCCN(C)C` gave CAL PDZ FP-1 0, CAL PDZ FP-2 -3, SR-BI DiI-HDL act 14, SR-BI DiI inh -14, dFosB act-1 21* and dFosB act-2 -2.
For COc1nc(Nc2cccc([N+](=O)[O-])c2)nc(OC)n1 the results were CAL PDZ FP-1 -2, CAL PDZ FP-2 -5, SR-BI DiI-HDL act -7, SR-BI DiI inh 7, dFosB act-1 106* and dFosB act-2 3.
For NS(=O)(=O)c1ccc(CNC(=O)c2cc(-c3ccccc3)nc3ccccc23)cc1 the results were CAL PDZ FP-1 -4, CAL PDZ FP-2 -1 and dFosB act-1 0.
Screening COc1cccc(NC(=O)Nc2cc(NC(=O)Nc3cccc(OC)c3)c(C)nc2C)c1 returned CAL PDZ FP-1 -3, CAL PDZ FP-2 -3, SR-BI DiI-HDL act 14, SR-BI DiI inh -14, dFosB act-1 18* and dFosB act-2 2.
`COc1cccc(-c2sc3ccccc3c2-c2ccc(OCCN3CCCCC3)cc2)c1` gave CAL PDZ FP-1 -4, CAL PDZ FP-2 -5, SR-BI DiI-HDL act -18, SR-BI DiI inh 18, dFosB act-1 34* and dFosB act-2 1.
Screening O=C(NCc1ccccc1Cl)c1ccc(NC2=NC3CS(=O)(=O)CC3S2)cc1 (stereo not drawn) returned CAL PDZ FP-1 0, SR-BI DiI-HDL act 24, SR-BI DiI inh -24, dFosB act-1 29* and dFosB act-2 4.
For COc1ccc(NS(=O)(=O)c2cccc(C(=O)NN=Cc3ccc(OC)cc3OC)c2)cc1 the results were CAL PDZ FP-1 0, SR-BI DiI-HDL act -52, SR-BI DiI inh 52, dFosB act-1 26* and dFosB act-2 0.
Screening COc1ccc(NC(=O)c2cc(C(C)C)on2)c(OC)c1 returned CAL PDZ FP-1 -1 and dFosB act-1 -4.
For CC(=O)c1ccc(N(C(=O)CS(=O)CC(=O)Nc2ccc(F)cc2)C(C(=O)NC2CCCCC2)c2cccs2)cc1 (stereo not drawn) the results were CAL PDZ FP-1 -2, CAL PDZ FP-2 -2, SR-BI DiI-HDL act 17, SR-BI DiI inh -17, dFosB act-1 20* and dFosB act-2 1.
Screening CC(=O)c1ccc(S(=O)(=O)N2CCn3cccc3C2C)cc1 (stereo not drawn) returned CAL PDZ FP-1 -1, CAL PDZ FP-2 1, SR-BI DiI-HDL act -3, SR-BI DiI inh 3 and dFosB act-1 -2.
Screening Nc1c(C(=O)Nc2ccc3c(c2)OCCO3)nnn1CCc1ccccc1 returned CAL PDZ FP-1 0, SR-BI DiI-HDL act -20, SR-BI DiI inh 20 and dFosB act-1 -8.
`CCCOC(=O)c1cccc(NC(=O)COc2ccc([N+](=O)[O-])cc2)c1` gave CAL PDZ FP-1 -1, CAL PDZ FP-2 -4, SR-BI DiI-HDL act 7, SR-BI DiI inh -7, dFosB act-1 19* and dFosB act-2 3.
CCN(CC)CCNc1ncnc2c1sc1nc(N3CCOCC3)c3c(c12)CCCC3 was read as CAL PDZ FP-1 -7, CAL PDZ FP-2 -12, SR-BI DiI-HDL act 3, SR-BI DiI inh -3, dFosB act-1 31* and dFosB act-2 -6.
CCc1ccc(Nc2n[n+](-c3ccccc3)c(-c3ccc(SC)cc3)s2)cc1 was read as CAL PDZ FP-1 0, CAL PDZ FP-2 1, SR-BI DiI-HDL act -36, SR-BI DiI inh 36, dFosB act-1 31* and dFosB act-2 0.
CC1(C)Cc2c(sc(NC(=O)COc3ccc(Cl)cc3)c2C(N)=O)C(C)(C)N1 was read as CAL PDZ FP-1 16, CAL PDZ FP-2 -5, SR-BI DiI-HDL act 16, SR-BI DiI inh -16, dFosB act-1 80* and dFosB act-2 2.
CCOc1ccccc1/C=N/NC(=O)Cc1csc(Nc2cccc(C(F)(F)F)c2)n1 was read as CAL PDZ FP-1 -1, CAL PDZ FP-2 0 and dFosB act-1 -7.
Screening O=C1CC(C(=O)N2CCN(c3ccccc3)CC2)CN1Cc1ccccc1 (stereo not drawn) returned CAL PDZ FP-1 0, SR-BI DiI-HDL act 15, SR-BI DiI inh -15 and dFosB act-1 -3.
Screening COc1ccc(CCNC(=O)CSc2nc(C)nc3sccc23)cc1OC returned CAL PDZ FP-1 0, CAL PDZ FP-2 5, SR-BI DiI-HDL act 10, SR-BI DiI inh -10 and dFosB act-1 0.
`COc1ccc(NC(=O)COC(=O)c2ccc3c(c2)OCCO3)cc1OC` gave CAL PDZ FP-1 0, CAL PDZ FP-2 -6, SR-BI DiI-HDL act 8, SR-BI DiI inh -8, dFosB act-1 48* and dFosB act-2 2.
For Oc1ccc(Nc2ccnc3cc(Cl)ccc23)cc1 the results were CAL PDZ FP-1 0, CAL PDZ FP-2 -6, SR-BI DiI-HDL act 9, SR-BI DiI inh -9 and dFosB act-1 inconclusive.
O=C(Cc1csc(Nc2nc(=S)[nH]c3ccccc23)n1)NCCCN1CCN(c2ccccc2F)CC1 was read as CAL PDZ FP-1 -1, CAL PDZ FP-2 -4, SR-BI DiI-HDL act -21, SR-BI DiI inh 21, dFosB act-1 20* and dFosB act-2 3.
COc1ccc([C@H]2Cc3cc(O)cc(O)c3C(=O)O2)cc1O was read as CAL PDZ FP-1 -1, CAL PDZ FP-2 0, SR-BI DiI-HDL act -20, SR-BI DiI inh 20 and dFosB act-1 4.
For CC(C)CC(=O)N1CCN(Cc2ccc(C(F)(F)F)cc2)CC1 the results were CAL PDZ FP-1 -1, CAL PDZ FP-2 1, SR-BI DiI-HDL act -11, SR-BI DiI inh 11 and dFosB act-1 -10.
For Cn1cccc1C(=O)NC(=O)COC(=O)c1cc([N+](=O)[O-])ccc1Cl the results were CAL PDZ FP-1 -1, CAL PDZ FP-2 4, SR-BI DiI-HDL act -9, SR-BI DiI inh 9 and dFosB act-1 -2.
NC(=O)CC(NC(=O)c1ccc(Br)cc1)c1ccc(NC2CCCCC2)c([N+](=O)[O-])c1 (stereo not drawn) was read as CAL PDZ FP-1 1, CAL PDZ FP-2 1, SR-BI DiI-HDL act 17, SR-BI DiI inh -17, dFosB act-1 42* and dFosB act-2 8.
Screening COc1ccccc1/C=C/C(=O)N1CCc2cc(OC)c(OC)cc2C1C (stereo not drawn) returned CAL PDZ FP-1 -2, CAL PDZ FP-2 -3, SR-BI DiI-HDL act -5, SR-BI DiI inh 5 and dFosB act-1 inconclusive.
O=C(Nc1ccccc1-c1nnn(CC(=O)N2CCc3ccccc3C2)n1)C1CCC1 was read as CAL PDZ FP-1 -2, CAL PDZ FP-2 -4, SR-BI DiI-HDL act -55, SR-BI DiI inh 55 and dFosB act-1 -3.
COc1cccc(NC(=S)N2CCc3cc(OC)c(OC)cc3C2COc2ccc3c(C)cc(=O)oc3c2)c1 (stereo not drawn) was read as CAL PDZ FP-1 0, CAL PDZ FP-2 -7, SR-BI DiI-HDL act -10, SR-BI DiI inh 10, dFosB act-1 65* and dFosB act-2 1.
